Two substances from PMC8851504 (Proceedings of the National Academy of Sciences of the …, 2022) can be followed below.

Bridge positions count the residues as written; N and C are the ends. Ends that are not written are not given here.

Series [1] concerns human ErbB1 receptor (hErbB1) transiently expressed in HEK293T cells. Put plainly: BRET assay of ligand-induced ErbB1 activation. Type of series: cell-based. The conditions noted are these: for Agonism at / potency on mammalian ErbB1 (summary in words): summary statement. Background: In BRET a luciferase serves as donor, and the signal depends on an acceptor being close.
Series [2] deals with hypersensitivity of the injected paw in mice. Put plainly: Time course of hypersensitivity. Type of series: in vivo, mouse (C57BL/6J). The conditions noted are these: intraplantar injection in mice. In outline:
(§1)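 Male C57BL/6J mice (5 wk old) were given 200 pmol test compound, or vehicle alone, by shallow intraplantar hind-paw injection in 20 µL saline with 0.1% BSA. After 30 min acclimatisation on bar-bottom enclosures, paw-withdrawal thresholds were measured. Mechanical thresholds used automatic von Frey and thermal thresholds an automated thermal device. Readings were taken 3 d before injection and at 1 h–7 d, blinded, n = 6/group, two-way ANOVA with Šídák's test.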

The subject of a further series is paw inflammation in mice. In words: Paw inflammation: visual inspection and paw thickness by calipers. Type of series: in vivo, mouse (C57BL/6J). The settings on record: 200 pmol i.pl.; over the time course of the experiment. A digest of the protocol: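 In male C57BL/6J mice, 200 pmol test compound, or vehicle alone, was injected intraplantar in 20 µL saline with 0.1% BSA. The injected paw was inspected for swelling and reddening at each time point up to 7 d. At 3 d, both hind paws were measured with electronic calipers and expressed as an ipsilateral/contralateral ratio. Groups were n = 6, compared by unpaired t test.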

Series [3] relates to sheep blowflies (Lucilia cuprina). Put plainly: Sheep blowfly paralysis/survival assay after injection. The conditions noted are these: intraabdominal injection, up to 41 nmol/g (as stated in main text). Type of series: in vivo.
For series [4], the system named is crickets (Acheta domesticus). In words: Cricket righting assay after injection. Type of series: in vivo. The conditions noted are these: intraabdominal injection, up to 41 nmol/g (as stated in main text). In outline:
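House crickets (average mass 50 mg) received intraabdominal injections of 2 μL water or test compound at 1.4 to 41.5 nmol/g. Each cricket was then placed on its back and the time taken to right itself was recorded. Treated and water groups were compared by one-way ANOVA with Šídák's test.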

For series [5], the system named is paw-withdrawal threshold to thermal stimulus in mice. In words: Paw-withdrawal threshold to thermal stimulus. Type of series: in vivo, mouse (C57BL/6J). The settings on record: 200 pmol i.pl.; measured 1 h to 7 d; vs saline; n = 6 per group. In outline: as §1
Series [6] has as its system Erk1/2 phosphorylation downstream of human ErbB1 in HEK293 cells. Type of series: cell-based. The conditions noted are these: comparison with hEGF; 2.5 or 10 nM; n = 3. In outline: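 HEK293 cells at ~80% confluence were transfected with 15 ng human ErbB1 plasmid (Lipofectamine LTX) and grown 24 h in DMEM with 10% FBS. […] RIPA lysates containing protease and phosphatase inhibitors were run on SDS-PAGE and probed for phospho-Erk1/2 and GAPDH by fluorescent immunoblot. Phospho-Erk was normalised to GAPDH; n = 3, one-way ANOVA with Šídák's test.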

For series [7], the system named is paw-withdrawal threshold to mechanical stimulus in mice. Put plainly: Paw-withdrawal threshold to mechanical stimulus. Type of series: in vivo, mouse (C57BL/6J). The settings on record: 200 pmol i.pl.; measured 1 h to 7 d; vs saline; n = 6 per group. A digest of the protocol: as §1
The subject of series [8] is fruit flies (Drosophila melanogaster). Put plainly: Fruit fly paralysis/survival assay after injection. Type of series: in vivo. The settings on record: intraabdominal injection, up to 41 nmol/g (as stated in main text).

Regarding “Mg1a (GDISDYGDPCSDDLKDYCIHGDCFFLKELNQPACRCYTGYYGSRCEHIDHN; disulfide 10-23, 18-34, 36-45)”, the “Agonism at / potency on mammalian ErbB1 (summary in words)” value in [1] was “potent agonist of the mammalian EGF receptor ErbB1”. For the same substance, the “Hypersensitivity of the injected paw (summary in words)” value in series [2] is listed as “long-lasting hypersensitivity”.
For “rMg1a: Mg1a produced by recombinant expression in bacteria with an additional Gly residue at the N terminus (GDISDYGDPCSDDLKDYCIHGDCFFLKELNQPACRCYTGYYGSRCEHIDHN; not fully specified; left off: His6, N-terminal, cleaved | MBP, N-terminal, cleaved)”, the “Visual signs of inflammation (e.g., redness or swelling)” value in the series on paw inflammation in mice was “no visual signs of inflammation”. In [1] (BRET, HEK293T cells, Fig. 3A: stimulation with 100 nM ligand), the “Activity at hErbB1 (in words)” value was “active at hErbB1”. Besides, in series [1], the “Agonism at / potency on mammalian ErbB1 (summary in words)” value was “potent ligand of mammalian ErbB1 with activity comparable to that of hEGF”. Besides, the “Effect on blowflies after injection” value in series [3] was “no effect”. Further, the “Effect on crickets after injection” value in series [4] is listed as “no effect”. For the same substance, the “Paw-withdrawal threshold to thermal stimulus” value in series [5] is on record as “significant decrease”. In addition, the “Erk1/2 phosphorylation compared with hEGF” value in series [6] is reported as “equivalent to that caused by hEGF”. The “Paw-withdrawal threshold to mechanical stimulus” value in series [7] is “significant decrease”. In addition, the “Effect on fruit flies after injection” value in series [8] was “no effect”.
